High-throughput results (PubChem)
PAD4 inh = inhibitors of human PAD4; Q9UM07; recombinant PAD4, RCA probe fluorescence polarization; inhibition, % at 6.36 µM; 330,000 tested, 0.41% active; AID 485272;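 active means percent inhibition above a cutoff equal to the mean of all tested compounds plus 3 SD, cut at about 15% in these data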;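 further: 0% = PAD4 with RCA probe and DMSO and 100% = probe without PAD4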
Fh CTSL1 inh = counter-screen for PFM18AAP inhibitors: inhibitors of F. hepatica cathepsin L1. 300,000 tested, 0.49% active. recombinant F. hepatica cathepsin L1, Z-Leu-Arg-MCA fluorescence. AID 1906. inhibition, % at 5.96 µM;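 active means inhibition above the mean of all tested compounds plus 3 SD, set per screening campaign, cut at about 17% in these data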;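 further: 0% = plate median of test compound wells and 100% = 1 µM Z-Phe-Ala-diazomethylketone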
HKDC1 inhibitor = HKDC1 (human) hexokinase inhibition; recombinant HKDC1, G6PDH/diaphorase resazurin coupled fluorescence; inhibition, % at 20 µM; 340,000 tested, 0.16% active; AID 493160;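 active means inhibition above about 35% when tested at 20 µM, limit read from the data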;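 further: plate controls were DMSO wells with enzyme for no effect and DMSO wells lacking enzyme for full effect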
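Incubation: 90 min at room temperature in dark / Material: recombinant HKDC1 (HK5) hexokinase enzyme, produced in-house / Quantity: enzyme 5 µg/mL final / Compound: one dose of 20 µM, 1% DMSO / Reagent: glucose and ATP substrates / Buffer or medium: Tris pH 8.0 buffer with MgCl2, Tween-20, BSA, BME / Technique: resorufin fluorescence at 613 nm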
TDP2 absorb = blocks human TDP2 phosphodiesterase activity; O95551; recombinant TDP2, T5PNP hydrolysis, p-nitrophenol absorbance 415 nm; inhibition, % at 12.8 µM; 370,000 tested, 0.34% active;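 active means inhibition above the mean of all tested compounds plus 3 SD, set per campaign, cut at about 25% in these data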;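 further: 0% = DMSO with enzyme and 100% = buffer with substrate but no TDP2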
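System – recombinant human TDP2 · Amount – 120 nM TDP2 per well · Buffer or medium – Mg2+-containing Tris-HCl buffer, pH 7.5 · Reagent – T5PNP substrate, 5 mM · Dosing – 12.8 µM single point, 1% DMSO · Incubation – 2 h at 37 °C · Measured by – epi absorbance · Read-out basis – percent inhibition · Benchmarks – high control without enzyme, low control DMSO plus TDP2 · Repeats – singlicate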
UCH37 inh = blocks the human deubiquitinase UCH37; Q9Y5K5; purified proteasome/UCH37, Ub-AMC cleavage fluorescence; inhibition, % (no concentration beside the values); 330,000 tested, 0.33% active;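 active means mean inhibition over replicate wells above about 20%, limit read from the data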;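 further: 0% = compound-free wells with enzyme and 100% = wells lacking proteasome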
Target sequence (Q9Y5K5 whole entry, looked up): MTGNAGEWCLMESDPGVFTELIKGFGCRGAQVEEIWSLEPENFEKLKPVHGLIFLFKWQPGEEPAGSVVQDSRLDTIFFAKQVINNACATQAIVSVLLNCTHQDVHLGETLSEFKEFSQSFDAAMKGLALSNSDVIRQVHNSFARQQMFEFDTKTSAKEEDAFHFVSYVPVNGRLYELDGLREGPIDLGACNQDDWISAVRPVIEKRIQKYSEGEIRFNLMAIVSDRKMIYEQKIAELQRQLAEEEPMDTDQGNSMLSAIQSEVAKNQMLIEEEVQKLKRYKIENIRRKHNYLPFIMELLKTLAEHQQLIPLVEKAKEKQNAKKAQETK
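assay system = human UCH37 enzyme supplied as purified proteasome complex | amount = proteasome at 0.15 nM in the dispensed enzyme solution | schedule = 30 min compound-proteasome preincubation then 25 min substrate reaction, room temperature | measured by = fluorescence, ex 355 nm, em 460 nm | benchmarks = no-proteasome wells (full inhibition) and compound-free wells (no inhibition)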
GSTO1 inh = counter-screen for RBBP9 inhibitors: inhibitors of human GSTO1; P78417; recombinant GSTO1, activity-based probe fluorescence polarization; inhibition, % at 5.96 µM; 300,000 tested, 1.1% active; AID 1974;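 active means inhibition above the campaign mean inhibition plus 3 SD, cut at about 35% in these data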;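 further: 0% = GSTO1-1 with DMSO and 100% = wells lacking GSTO1-1 enzyme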
* marks the source's active call; other numbers are inactive results; · = no result given. This is a sample that favours compounds with a hit; in the whole collection about 1.6% have one here.

SMILES	PAD4 inh	Fh CTSL1 inh	HKDC1 inhibitor	TDP2 absorb	UCH37 inh	GSTO1 inh
N#CC(=NNc1ccc(S(=O)(=O)N2CCOCC2)cc1)C(N)=S	·	·	·	·	22*	·
CCOC(=O)C(C(=O)OCC)N(C#N)c1nc(C)cc(C)n1	-1	21*	-8	-4	1	-1
CCN(CC)C(=O)c1sc(NC(=O)c2c(OC)cccc2OC)c(C#N)c1C	1	0	-11	-2	29*	13
COc1ccc(C=NNC(=O)c2ccc(Cl)cc2Cl)cc1COC(C)=O	·	·	·	·	4	·
O=C(NC(=S)Nc1ccccc1N1CCCC1)c1ccccc1Br	-6	23*	·	4	·	27
CC(=NNC(=O)CC1N=C(Cc2ccccc2)NNC1=O)c1ccccc1 (centres undefined)	·	·	·	·	2	·
O=C(COC(=O)[C@H](Cc1ccccc1)N1C(=O)c2ccccc2C1=O)Nc1ccc2c(c1)OCO2	4	23*	1	-2	5	-10
CC1CC(=NNC(=O)c2cccc(F)c2)c2ccc(O)cc2C1 (centres undefined)	·	·	·	·	4	·
COc1ccc(OC)c(C(=O)COC(=O)CNC(=O)C2CCCCC2)c1	-5	33*	-1	6	-3	0
COc1ccc(CN2C(=O)Cc3c2nc(N)c2c(N)nc(N4CCCCC4)c(C#N)c32)cc1	-30	-6	·	·	-22	48*
CCOC(=O)C(=NNc1ccccc1Cl)N(C)C1CCCCC1	·	·	·	·	1	·
C=CCC[C@H](Cc1ccc(F)cc1)C(=O)OC[C@H](Cc1c[nH]c2ccccc12)NC(=O)[C@@H](CC=C)CC(=O)NCCO	1	·	5	-17	25*	·
Cn1c(=O)c(=O)n(C)c2cc(S(=O)(=O)CCC(=O)Nc3ccc(C(F)(F)F)cc3)ccc21	1	17*	-7	7	3	7
Cc1cc(NC(=O)C23CC4CC(CC(C4)C2)C3)n[nH]1	2	20*	-2	-8	-1	17
Cc1ccc(N(CCC(=O)O)S(=O)(=O)c2ccc(C)cc2)cc1	3	0	-6	3	2	4
Cn1c(=O)c2c(ncn2CC(=O)NN=C/C=C/c2ccccc2[N+](=O)[O-])n(C)c1=O	·	·	·	·	7	·
COc1ccccc1NC(=O)c1cc2ccc(O)cc2oc1=NO	·	·	·	·	2	·
CCc1nnc(NC(=O)CSc2nc3cccnc3n2Cc2ccccc2)s1	0	1	-1	1	4	36*
CN(C)/C=C1\Oc2ccc3ccccc3c2C1=O	-10	0	12	-6	-65	2
CC(=O)C1=C(O)C(=O)N(CCN(C)C)C1c1ccc(Cl)cc1 (centres undefined)	·	·	13	-5	24*	·
O=C(Nc1ccc(Cl)cc1)OCc1cc(-c2ccccc2Cl)on1	3	5	-5	-5	-6	-5
CCOC(=O)[C@@H]1[C@H]2COc3ccc(Br)cc3[C@@H]2N2C(=O)N(c3ccc(F)cc3)C(=O)[C@@]12C	-7	·	6	1	20*	·
O=C(COC(=O)CNC(=O)C1CCCCC1)Nc1ccc(Cl)cn1	1	29*	-3	-4	-1	-1
Cc1cc(SCC(=O)NN=Cc2cccnc2)nc2c(C)cccc12	·	·	·	·	2	·
C/C(C=NNC(=O)Cn1nc(C)cc1C)=C/c1ccc(C(C)C)cc1	·	·	·	·	-5	·
SMILES	PAD4 inh	Fh CTSL1 inh	HKDC1 inhibitor	TDP2 absorb	UCH37 inh	GSTO1 inh
O=C(NC(=S)Nc1ccccc1N1CCCC1)c1ccccc1[N+](=O)[O-]	1	4	-3	-1	2	-4
COc1ccc(CCn2c(NN=C(C)C)nc3c2c(=O)[nH]c(=O)n3C)cc1	-3	6	10	-2	·	46*
CCCCN(C(=S)Nc1ccccc1)C1CCS(=O)(=O)C1 (centres undefined)	-2	18*	-1	10	3	2
CCCCS(=O)(=O)/C=C\C=C/S(=O)(=O)CCCC	0	64*	10	·	1	10
COc1ccc(C=NNC(=O)CNC(=O)c2ccc3c(c2)OCCO3)cc1OC	·	·	·	·	2	·
Cc1csc(NC(=O)C2CCCN(S(=O)(=O)c3ccc(Br)s3)C2)n1 (centres undefined)	-3	0	10	0	5	46*
CN(C(=O)c1cc([N+](=O)[O-])ccc1N1CCCC1)C1CCCCC1	-6	22*	-6	-14	7	-9
C=C(C)Cc1c(C)nc(-c2ccccc2)[nH]c1=O	1	26*	-13	2	1	-4
